Data set [1] has as its target T1, Broad substrate specificity ATP-binding cassette transporter ABCG2 (Homo sapiens, UniProt Q9UNQ0).
T1 sequence (Q9UNQ0 whole entry): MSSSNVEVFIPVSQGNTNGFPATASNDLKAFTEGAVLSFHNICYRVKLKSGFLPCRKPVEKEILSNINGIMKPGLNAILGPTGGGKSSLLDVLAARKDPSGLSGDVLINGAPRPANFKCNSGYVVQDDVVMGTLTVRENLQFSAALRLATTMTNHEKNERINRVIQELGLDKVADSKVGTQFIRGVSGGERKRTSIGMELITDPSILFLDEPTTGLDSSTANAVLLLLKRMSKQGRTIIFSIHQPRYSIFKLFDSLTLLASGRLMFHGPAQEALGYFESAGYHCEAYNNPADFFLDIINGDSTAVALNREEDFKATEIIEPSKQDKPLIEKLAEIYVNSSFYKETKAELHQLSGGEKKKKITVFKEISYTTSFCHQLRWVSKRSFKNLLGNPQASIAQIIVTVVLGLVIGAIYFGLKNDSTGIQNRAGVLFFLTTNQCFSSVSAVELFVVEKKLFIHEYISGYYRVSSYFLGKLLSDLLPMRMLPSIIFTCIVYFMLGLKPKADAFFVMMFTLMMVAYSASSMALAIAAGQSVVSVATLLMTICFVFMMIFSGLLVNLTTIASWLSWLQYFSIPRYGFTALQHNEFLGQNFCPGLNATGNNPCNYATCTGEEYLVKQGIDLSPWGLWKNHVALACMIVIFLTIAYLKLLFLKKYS
Briefly: Inhibition of ABCG2 (unknown origin) transfected in HEK293 cells assessed as inhibition of mitoxantrone efflux after 30 mins by flow cytometry relative to control. The data set is classed as cell-based.

Data set [2] has as its target ATP-dependent translocase ABCB1 (Homo sapiens, UniProt P08183). The data set can be described thus: Inhibition of ABCB1 (unknown origin) transfected in mouse NIH/3T3 cells assessed as inhibition of mitoxantrone efflux up to 10 uM after 30 mins by flow cytometry relative to control. The format is cell-based. The following applies: nih/3t3, 0.5 h. An outline of the steps: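 NIH-3T3-ABCB1 cells (1.5 × 10⁵/well, 48 h, kept in 60 ng/mL colchicine) were given 5 μM mitoxantrone for 30 min at 37 °C with bis-chalcone at 1 or 10 μM. Fluorescence was read by FL4 flow cytometry, ≥10 000 events. Inhibition was expressed relative to parental NIH-3T3 cells, whose maximal accumulation was taken as complete inhibition.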

The next data set concerns the target T2, ABCG2 (Homo sapiens, UniProt Q9UNQ0).
T2 sequence (Q9UNQ0 whole entry): T1 sequence (Q9UNQ0 whole entry)
The data set can be described thus: Inhibition of ABCG2 (unknown origin) transfected in HEK293 cells assessed as inhibition of mitoxantrone efflux at 5 uM after 30 mins by flow cytometry relative to control. The format is cell-based. The conditions noted are these: HEK293 cells transfected with ABCG2, probe mitoxantrone. A digest of the protocol:
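HEK293-ABCG2 cells (1.5 × 10⁵/well, grown 48 h) exposed to 5 μM mitoxantrone for 30 min at 37 °C with compound (increasing concentrations up to 10 μM); washed, trypsinized, FL4 flow cytometry, ≥10 000 events.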

Data set [3] concerns the target T1, Broad substrate specificity ATP-binding cassette transporter ABCG2. The data set can be described thus: Inhibition of human ABCG2 ATPase activity transfected in Sf9 insect cells using quercetin as substrate after 30 mins by colorimetry relative to control. A digest of the protocol:
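Vanadate-sensitive ATPase of cholesterol-loaded human ABCG2 Sf9 membranes (0.5 mg/mL; 10 μg/sample), 50 mM Tris-HCl/50 mM NaCl pH 8.0, with 2 μM quercetin. ATP-Mg 3.9 mM, 30 min, 37 °C. Phosphate measured colorimetrically at 880 nm. Coupled activity = total minus basal, taken as 100%. IC50 is the concentration giving 50% inhibition.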

Data set [4] can be described thus: Selectivity ratio of EC50 for human H23 cells overexpressing ABCG2 to EC50 for human H460 cells overexpressing ABCG2. The format is functional.
The next data set deals with T3, ABCG2 ATPase (Homo sapiens, UniProt Q9UNQ0).
T3 sequence (Q9UNQ0 whole entry): T1 sequence (Q9UNQ0 whole entry)
The data set can be described thus: Activation of human ABCG2 transfected in Sf9 insect cells assessed as stimulation of basal ATPase activity in absence of substrate drug after 30 mins by colorimetry. The conditions noted are these: Sf9 insect cells transfected with human ABCG2, read-out: FC. An outline of the steps:
(§1)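 Cholesterol-loaded membranes from Sf9 cells overexpressing human ABCG2 (0.5 mg/mL; 10 μg/sample) in 50 mM Tris-HCl, 50 mM NaCl, pH 8.0, with or without 0.33 mM orthovanadate, no transport substrate; started with 3.9 mM ATP-Mg, 30 min at 37 °C; stopped with SDS; phosphate released read with molybdate/ascorbic acid at 880 nm; vanadate-sensitive basal activity taken as 100%.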

Data set [5] concerns the target T1, Broad substrate specificity ATP-binding cassette transporter ABCG2. Briefly: Inhibition of ABCG2 (unknown origin) transfected in HEK293 cells assessed as inhibition of mitoxantrone efflux at 5 uM after 30 mins in presence of 0.02 uM Ko143 by flow cytometry. The data set is classed as cell-based.
Data set [6] concerns ATP-binding cassette sub-family G member 2 (Homo sapiens). Briefly: Inhibition of ABCG2-mediated mitoxantrone efflux in mitoxantrone-selected human PANC1 cells overexpressing ABCG2. The conditions noted are these: PANC-1.
A further data set concerns HEK293. Briefly: Cytotoxicity against HEK293 cells overexpressing ABCG2 at 0.1 uM after 72 hrs by MTT assay. The format is ADME, cell-based. The conditions noted are these: human, hek293, 72 h. A digest of the protocol: (§2)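 HEK293-ABCG2 and vector-control HEK293-pcDNA3.1 cells were seeded at 1 × 10⁴/well and grown 24 h, then exposed 72 h to mitoxantrone (0–25 nM). ABCG2 cells were also given bis-chalcone at 0.1 or 0.5 μM. MTT was added for 4 h, formazan dissolved in DMSO/ethanol (1:1) and read at 570 nm. IC50 = mitoxantrone concentration giving 50% survival.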

The next data set relates to PANC-1. Briefly: Selectivity ratio of EC50 for human PANC1 cells overexpressing ABCG2 to EC50 for human H460 cells overexpressing ABCG2. The format is functional.
Data set [7] has as its target T1, Broad substrate specificity ATP-binding cassette transporter ABCG2. The data set can be described thus: Inhibition of human ABCG2 transfected in Sf9 insect cells assessed as inhibition of basal ATPase activity in absence of substrate drug after 30 mins by colorimetry. The conditions noted are these: sf9, 0.5 h. A digest of the protocol: as §1
Data set [8] has the same target. The data set can be described thus: Inhibition of ABCG2 (unknown origin) transfected in HEK293 cells assessed as inhibition of mitoxantrone efflux at 5 uM after 30 mins in presence of 0.1 uM chromone 1 by flow cytometry. The format is cell-based.
Data set [9] addresses Multidrug resistance-associated protein 1 (Homo sapiens, UniProt P33527). The data set can be described thus: Inhibition of ABCC1 (unknown origin) transfected in HEK293 cells assessed as inhibition of calcein-AM efflux up to 10 uM after 30 mins by flow cytometry relative to control. The following applies: hek293, 0.5 h. The format is cell-based. A digest of the protocol:
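HEK293-ABCC1 cells (2 × 10⁵/well, kept in 200 μg/mL hygromycin B) were exposed to 0.2 μM calcein-AM for 30 min at 37 °C with bis-chalcone at 1 or 10 μM. Calcein was read by FL1 flow cytometry, ≥10 000 events. Inhibition was expressed relative to HEK293/pcDNA5 cells, whose maximal accumulation equals complete inhibition.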

For data set [10], the target named is T1, Broad substrate specificity ATP-binding cassette transporter ABCG2. Briefly: Inhibition of ABCG2 (unknown origin)-mediated mitoxantrone efflux transfected in HEK293 cells assessed as potentiation of mitoxantrone-induced cytotoxicity at 0.1 uM after 72 hrs by MTT assay. The data set is classed as cell-based. The conditions noted are these: hek293, 72 h. A digest of the protocol: as §2

Chain of ATP-dependent translocase ABCB1 (P08183 whole entry): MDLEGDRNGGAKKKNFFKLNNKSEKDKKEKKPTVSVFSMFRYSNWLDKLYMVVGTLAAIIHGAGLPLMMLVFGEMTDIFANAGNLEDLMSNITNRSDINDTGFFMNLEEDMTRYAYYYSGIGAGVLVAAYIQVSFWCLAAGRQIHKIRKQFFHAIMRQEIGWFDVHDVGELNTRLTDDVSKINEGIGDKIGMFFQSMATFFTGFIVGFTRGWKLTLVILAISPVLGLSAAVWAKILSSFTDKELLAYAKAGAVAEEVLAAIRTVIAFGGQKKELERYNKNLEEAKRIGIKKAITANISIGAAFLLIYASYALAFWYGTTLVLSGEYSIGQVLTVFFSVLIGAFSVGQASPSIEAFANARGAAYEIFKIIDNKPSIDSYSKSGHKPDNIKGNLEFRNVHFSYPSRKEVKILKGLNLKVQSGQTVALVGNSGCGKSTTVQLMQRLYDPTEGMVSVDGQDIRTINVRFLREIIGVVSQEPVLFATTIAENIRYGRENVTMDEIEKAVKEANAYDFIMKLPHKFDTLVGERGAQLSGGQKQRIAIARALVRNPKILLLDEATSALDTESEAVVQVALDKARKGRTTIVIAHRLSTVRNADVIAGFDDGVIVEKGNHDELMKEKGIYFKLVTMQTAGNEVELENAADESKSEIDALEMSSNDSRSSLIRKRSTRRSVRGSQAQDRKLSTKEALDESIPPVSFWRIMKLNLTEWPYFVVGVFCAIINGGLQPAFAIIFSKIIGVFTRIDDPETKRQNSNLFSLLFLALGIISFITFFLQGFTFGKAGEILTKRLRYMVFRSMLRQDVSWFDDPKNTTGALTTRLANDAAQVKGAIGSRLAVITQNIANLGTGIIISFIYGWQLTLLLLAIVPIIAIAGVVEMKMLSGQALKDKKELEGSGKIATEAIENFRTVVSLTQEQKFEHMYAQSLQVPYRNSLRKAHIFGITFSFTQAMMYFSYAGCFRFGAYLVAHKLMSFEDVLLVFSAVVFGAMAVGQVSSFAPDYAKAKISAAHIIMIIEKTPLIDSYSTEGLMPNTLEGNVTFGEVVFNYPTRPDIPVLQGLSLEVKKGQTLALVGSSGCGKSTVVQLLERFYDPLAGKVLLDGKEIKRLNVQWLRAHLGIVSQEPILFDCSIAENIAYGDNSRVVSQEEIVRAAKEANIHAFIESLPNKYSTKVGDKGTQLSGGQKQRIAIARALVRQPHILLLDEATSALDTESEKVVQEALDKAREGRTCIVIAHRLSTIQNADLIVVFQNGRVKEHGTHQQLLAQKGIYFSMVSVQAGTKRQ
Chain of Multidrug resistance-associated protein 1 (P33527 whole entry): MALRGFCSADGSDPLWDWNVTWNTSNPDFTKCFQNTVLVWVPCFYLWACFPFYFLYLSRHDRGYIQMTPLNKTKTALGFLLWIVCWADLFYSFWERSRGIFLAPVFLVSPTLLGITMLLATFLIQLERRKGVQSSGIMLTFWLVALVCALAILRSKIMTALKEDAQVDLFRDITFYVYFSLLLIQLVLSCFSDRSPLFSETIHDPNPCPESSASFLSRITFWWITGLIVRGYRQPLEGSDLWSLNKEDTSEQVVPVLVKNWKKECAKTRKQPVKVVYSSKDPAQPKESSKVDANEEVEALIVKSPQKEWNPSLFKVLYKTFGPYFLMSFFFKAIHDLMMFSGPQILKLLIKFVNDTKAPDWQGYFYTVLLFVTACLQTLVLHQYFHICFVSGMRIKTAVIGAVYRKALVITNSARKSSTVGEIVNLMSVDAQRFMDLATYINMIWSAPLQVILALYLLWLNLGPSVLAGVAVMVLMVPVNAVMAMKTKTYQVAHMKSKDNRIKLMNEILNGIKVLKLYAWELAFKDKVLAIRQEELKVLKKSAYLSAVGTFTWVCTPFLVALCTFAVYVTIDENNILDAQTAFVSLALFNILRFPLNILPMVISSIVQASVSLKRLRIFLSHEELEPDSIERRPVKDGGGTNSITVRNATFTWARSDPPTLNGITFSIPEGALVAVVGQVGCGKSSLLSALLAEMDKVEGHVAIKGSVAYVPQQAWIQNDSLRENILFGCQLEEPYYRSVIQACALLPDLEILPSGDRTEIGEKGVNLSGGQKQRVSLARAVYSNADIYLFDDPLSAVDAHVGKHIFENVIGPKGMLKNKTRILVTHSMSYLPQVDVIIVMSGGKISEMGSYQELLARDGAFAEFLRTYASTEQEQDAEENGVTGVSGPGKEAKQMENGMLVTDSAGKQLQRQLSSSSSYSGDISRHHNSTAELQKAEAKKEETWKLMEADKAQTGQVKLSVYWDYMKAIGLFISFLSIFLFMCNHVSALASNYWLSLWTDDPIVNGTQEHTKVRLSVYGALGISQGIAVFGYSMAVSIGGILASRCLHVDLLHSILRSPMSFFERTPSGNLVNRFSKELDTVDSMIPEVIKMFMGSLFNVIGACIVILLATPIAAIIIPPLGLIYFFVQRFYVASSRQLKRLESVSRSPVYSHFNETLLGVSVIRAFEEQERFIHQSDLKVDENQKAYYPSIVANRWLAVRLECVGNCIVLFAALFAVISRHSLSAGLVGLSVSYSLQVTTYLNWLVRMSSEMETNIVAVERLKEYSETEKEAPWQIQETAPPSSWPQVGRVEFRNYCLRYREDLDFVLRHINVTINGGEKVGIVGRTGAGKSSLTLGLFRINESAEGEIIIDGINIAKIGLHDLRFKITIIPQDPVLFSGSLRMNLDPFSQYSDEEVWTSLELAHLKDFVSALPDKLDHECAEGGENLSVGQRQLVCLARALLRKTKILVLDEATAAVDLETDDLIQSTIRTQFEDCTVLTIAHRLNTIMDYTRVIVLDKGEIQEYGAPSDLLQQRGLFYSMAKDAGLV

Consider `COc1cccc(OC)c1/C=C/C(=O)c1ccc(C(=O)/C=C/c2c(OC)cccc2OC)cc1`, for which the 50% effective concentration (EC50) came to 0.2 µM in [1], 0.126 µM in data set [5], 0.21 µM in [6] and 0.015 µM in data set [8]. In addition, the “inhibition (INH)” value in data set [2] is reported as “Not Active”; in [7], “Not Active”; in data set [9] it was “Not Active”; in [10] it was “Active”. On ABCG2, the inhibition at 0.5 h, 5 µM was 108%. Moreover, the IC50 in data set [3] amounted to 0.19 µM. The “Ratio EC50” value (in data set [4]; in the data set on PANC-1) was 3 throughout. Also, at ABCG2 ATPase, the fold induction at 0.5 h came to 1.6. Moreover, the Activity entry in the data set on HEK293 is reported as “Non-toxic”.

Values taken from ChEMBL document CHEMBL3232774, “Symmetric bis-chalcones as a new type of breast cancer resistance protein inhibitors with a mechanism different from that of chromones” (J Med Chem, 2014).
